Results as given in ChEMBL document CHEMBL4330127, “Discovery of Novel Pyruvate Dehydrogenase Kinase 4 Inhibitors for Potential Oral Treatment of Metabolic Diseases” (J Med Chem, 2019).
Active and inactive are the calls of the source. The calls are words filed in the database; no cut-off is given here.

Key:
[1] = target: T1, [Pyruvate dehydrogenase (acetyl-transferring)] kinase isozyme 4, mitochondrial (Homo sapiens, UniProt Q16654); assay: Inhibition of PDK4 in HEK293T cells assessed as reduction in PDHE1alpha phosphorylation at Ser-232 residue by measuring phosphorylated PDHE1alpha level at 10 uM after 24 hrs by Western blot analysis; type: cell-based
How it was run: (§1)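 HEK293T cells grown in high-glucose DMEM with 10% FBS at 37 °C, 5% CO2. Medium renewed after 24 h, then cells exposed to compound for 24 h and lysed. 20 μg protein per lane Western blotted with antibodies to phospho-PDHE1α Ser232, Ser293 and Ser300 and to total PDHE1α. Band intensity quantified relative to control; triplicate.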

[2] = target: T1, [Pyruvate dehydrogenase (acetyl-transferring)] kinase isozyme 4, mitochondrial; assay: Inhibition of PDK4 in HEK293T cells assessed as reduction in PDHE1alpha phosphorylation at Ser-300 residue by measuring phosphorylated PDHE1alpha level at 10 uM after 24 hrs by Western blot analysis; type: cell-based; how it was run: as §1
Cytochrome P450 1A2 = Cytochrome P450 1A2 (Homo sapiens, UniProt P05177); assay: Inhibition of CYP1A2 in human liver microsomes assessed as reduction in phenacetin-O-deethylation by tandem mass spectrometry analysis; type: ADME
How it was run: (§2)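 Pooled human liver microsomes incubated with compound at 0–50 μM final; CYP probe activities (phenacetin O-deethylation for 1A2, tolbutamide 4-hydroxylation for 2C9, omeprazole hydroxylation for 2C19, dextromethorphan O-demethylation for 2D6) run as a cocktail incubation and quantified by tandem MS; duplicates; IC50 derived.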

Cytochrome P450 2C19 = Cytochrome P450 2C19 (Homo sapiens, UniProt P33261); assay: Inhibition of CYP2C19 in human liver microsomes assessed as reduction in omeprazole hydroxylation by tandem mass spectrometry analysis; type: ADME; how it was run: as §2
[3] = target: UDP-glucuronosyltransferase 1A1 (Homo sapiens, UniProt P22309); assay: Inhibition of UGT1A1 in human liver microsomes assessed as reduction in SN-38 glucuronidation by tandem mass spectrometry analysis; type: ADME
How it was run: (§3)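 Pooled human liver microsomes; test compound at final 0–50 μM in a cocktail incubation with probe substrates: midazolam 1′-hydroxylation (CYP3A), SN-38 glucuronidation (UGT1A1), trifluoperazine N-glucuronidation (UGT1A4), mycophenolic acid glucuronidation (UGT1A9), naloxone 3-glucuronidation (UGT2B7). Metabolites measured by tandem MS; IC50 determined; duplicate.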

[4] = target: UDP-glucuronosyltransferase 1A4 (Homo sapiens, UniProt P22310); assay: Inhibition of UGT1A4 in human liver microsomes assessed as reduction in trifluoperazine N-glucuronidation by tandem mass spectrometry analysis; type: ADME; how it was run: as §3
Vero = assay: Cytotoxicity against African green monkey Vero cells; type: cell-based; conditions: Chlorocebus sabaeus
NIH3T3 = assay: Cytotoxicity against mouse NIH/3T3 cells; type: cell-based
CHO-K1 = assay: Cytotoxicity against CHOK1 cells; type: cell-based; conditions: Cricetulus griseus
Mast cell = assay: Inhibition of degranulation in IgE-labeled bone marrow-derived mast cells (unknown origin) assessed as reduction in beta-hexosaminidase release by measuring absorbance at 10 uM preincubated for 1 hr followed by HSA stimulation and measured after 15 mins (reference value: 0.26 +/- 0.025); type: functional
[5] = target: Cellular tumor antigen p53 (Homo sapiens) (UniProt P04637); assay: Induction of p53 phosphorylation at Ser-15 residue in human HCT116 cells after 24 hrs by Western blot analysis; type: cell-based
How it was run: (§4)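 HCT116 and RKO cells given a range of compound doses for 24 h; lysates probed by Western blot for apoptosis-related proteins (p53, BAX, BCLxL).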

HCT-116 [6] = assay: Induction of apoptosis in human HCT116 cells assessed as decrease in Bcl-XL expression at 10 to 50 uM after 24 hrs by Western blot analysis; type: functional, cell-based; how it was run: as §4
RKO [7] = assay: Induction of apoptosis in human RKO cells assessed as decrease in Bcl-XL expression at 10 to 50 uM after 24 hrs by Western blot analysis; type: functional, cell-based; how it was run: as §4
HCT-116 [8] = assay: Induction of apoptosis in human HCT116 cells assessed as increase in cleaved-PARP expression at 10 to 50 uM after 24 hrs by Western blot analysis; type: functional, cell-based; how it was run: as §4
RKO [9] = assay: Inhibition of colony formation in human RKO cells at 10 to 50 […] after 7 days by crystal violet staining based assay; type: functional, cell-based
How it was run: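 HCT116 and RKO cells seeded in 6-well plates and treated with compound for 7 days. Cells then fixed and stained with crystal violet to score colony formation.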

HCT-116 [10] = assay: Induction of apoptosis in human HCT116 cells assessed as live cells at 25 uM after 24 hrs by Annexin V/propidium iodide staining based flow cytometry (reference value: 84.4%); type: functional
HCT-116 [11] = assay: Induction of apoptosis in human HCT116 cells assessed as live cells at 50 uM after 24 hrs by Annexin V/propidium iodide staining based flow cytometry (reference value: 84.4%); type: functional
HCT-116 [12] = assay: Induction of apoptosis in human HCT116 cells assessed as early apoptotic cells at 50 uM after 24 hrs by Annexin V/propidium iodide staining based flow cytometry (reference value: 4.36%); type: functional
HCT-116 [13] = assay: Cell cycle arrest in human HCT116 cells assessed as accumulation at S phase at 10 uM after 24 hrs propidium iodide staining based flow cytometry (reference value: 18%); type: functional
How it was run: (§5)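 HCT116 and RKO cells were treated with compound alone or with oxaliplatin for 24 h before harvest. Cells were stained with propidium iodide, and DNA content was analysed by flow cytometry. Cell-cycle phase populations, including sub-G1, are given as percentages.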

HCT-116 [14] = assay: Cell cycle arrest in human HCT116 cells assessed as accumulation at sub-G1 phase at 25 uM after 24 hrs propidium iodide staining based flow cytometry (reference value: 17.8%); type: functional; how it was run: as §5
HCT-116 [15] = assay: Cell cycle arrest in human HCT116 cells assessed as accumulation at G2/M phase at 25 uM after 24 hrs propidium iodide staining based flow cytometry (reference value: 22.2%); type: functional; how it was run: as §5
HCT-116 [16] = assay: Cell cycle arrest in human HCT116 cells assessed as accumulation at sub-G1 phase at 50 uM after 24 hrs propidium iodide staining based flow cytometry (reference value: 17.8%); type: functional; how it was run: as §5
HCT-116 [17] = assay: Cell cycle arrest in human HCT116 cells assessed as accumulation at S phase at 25 uM after 24 hrs in presence of oxaliplatin propidium iodide staining based flow cytometry (reference value: 5.4%); type: functional; how it was run: as §5
RKO [18] = assay: Induction of apoptosis in human RKO cells assessed as late apoptotic cells at 25 uM after 24 hrs by Annexin V/propidium iodide staining based flow cytometry (reference value: 7.42%); type: functional
RKO [19] = assay: Induction of apoptosis in human RKO cells assessed as live cells at 50 uM after 24 hrs by Annexin V/propidium iodide staining based flow cytometry (reference value: 82.4%); type: functional
RKO [20] = assay: Cell cycle arrest in human RKO cells assessed as accumulation at sub-G1 phase at 25 uM after 24 hrs propidium iodide staining based flow cytometry (reference value: 17.6%); type: functional
RKO [21] = assay: Cell cycle arrest in human RKO cells assessed as accumulation at S phase at 25 uM after 24 hrs propidium iodide staining based flow cytometry (reference value: 19.2%); type: functional
RKO [22] = assay: Cell cycle arrest in human RKO cells assessed as accumulation at G1/G0 phase at 50 uM after 24 hrs propidium iodide staining based flow cytometry (reference value: 39.9%); type: functional; how it was run: as §5
RKO [23] = assay: Cell cycle arrest in human RKO cells assessed as accumulation at S phase at 50 uM after 24 hrs propidium iodide staining based flow cytometry (reference value: 19.2%); type: functional

T1 sequence (Q16654 whole entry, looked up): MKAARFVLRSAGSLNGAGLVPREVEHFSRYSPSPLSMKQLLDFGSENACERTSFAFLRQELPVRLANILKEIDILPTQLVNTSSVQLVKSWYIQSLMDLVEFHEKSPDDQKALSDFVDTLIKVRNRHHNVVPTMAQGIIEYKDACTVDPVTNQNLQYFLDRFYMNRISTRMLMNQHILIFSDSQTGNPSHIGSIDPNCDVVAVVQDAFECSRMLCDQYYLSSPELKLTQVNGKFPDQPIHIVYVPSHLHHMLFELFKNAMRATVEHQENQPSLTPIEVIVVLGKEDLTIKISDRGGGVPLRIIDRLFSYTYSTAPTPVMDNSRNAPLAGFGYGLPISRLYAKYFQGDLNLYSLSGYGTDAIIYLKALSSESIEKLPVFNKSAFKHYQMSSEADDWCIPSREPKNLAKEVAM
Chain of UDP-glucuronosyltransferase 1A4 (P22310 whole entry): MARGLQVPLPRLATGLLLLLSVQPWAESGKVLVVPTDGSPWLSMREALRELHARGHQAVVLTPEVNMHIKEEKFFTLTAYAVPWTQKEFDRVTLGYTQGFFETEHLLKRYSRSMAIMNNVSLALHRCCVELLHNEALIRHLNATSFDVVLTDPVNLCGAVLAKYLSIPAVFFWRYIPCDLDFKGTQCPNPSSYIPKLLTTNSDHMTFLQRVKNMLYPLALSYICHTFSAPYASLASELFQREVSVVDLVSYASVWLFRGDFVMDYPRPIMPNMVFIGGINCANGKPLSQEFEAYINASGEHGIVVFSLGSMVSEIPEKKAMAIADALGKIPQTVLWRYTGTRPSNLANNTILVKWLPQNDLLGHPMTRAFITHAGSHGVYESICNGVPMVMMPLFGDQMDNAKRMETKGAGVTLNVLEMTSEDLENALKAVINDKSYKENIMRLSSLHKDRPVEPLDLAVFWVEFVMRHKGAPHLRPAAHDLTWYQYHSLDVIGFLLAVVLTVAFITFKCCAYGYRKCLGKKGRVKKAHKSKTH
Chain of Cytochrome P450 1A2 (P05177 whole entry): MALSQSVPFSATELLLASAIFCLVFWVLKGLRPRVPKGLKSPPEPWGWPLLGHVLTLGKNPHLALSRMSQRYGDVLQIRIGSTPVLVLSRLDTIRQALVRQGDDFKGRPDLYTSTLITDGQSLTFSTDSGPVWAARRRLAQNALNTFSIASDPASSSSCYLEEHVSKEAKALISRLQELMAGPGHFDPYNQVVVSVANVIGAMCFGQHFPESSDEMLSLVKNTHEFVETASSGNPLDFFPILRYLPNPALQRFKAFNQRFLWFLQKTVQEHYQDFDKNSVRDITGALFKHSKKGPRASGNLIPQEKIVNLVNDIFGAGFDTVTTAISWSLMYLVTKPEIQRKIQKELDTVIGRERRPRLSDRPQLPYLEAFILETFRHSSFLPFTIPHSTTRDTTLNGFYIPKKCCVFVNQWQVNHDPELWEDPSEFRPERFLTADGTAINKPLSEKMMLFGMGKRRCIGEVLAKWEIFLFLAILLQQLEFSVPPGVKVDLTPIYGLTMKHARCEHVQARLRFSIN
Chain of Cellular tumor antigen p53 (Homo sapiens) (P04637 whole entry, looked up): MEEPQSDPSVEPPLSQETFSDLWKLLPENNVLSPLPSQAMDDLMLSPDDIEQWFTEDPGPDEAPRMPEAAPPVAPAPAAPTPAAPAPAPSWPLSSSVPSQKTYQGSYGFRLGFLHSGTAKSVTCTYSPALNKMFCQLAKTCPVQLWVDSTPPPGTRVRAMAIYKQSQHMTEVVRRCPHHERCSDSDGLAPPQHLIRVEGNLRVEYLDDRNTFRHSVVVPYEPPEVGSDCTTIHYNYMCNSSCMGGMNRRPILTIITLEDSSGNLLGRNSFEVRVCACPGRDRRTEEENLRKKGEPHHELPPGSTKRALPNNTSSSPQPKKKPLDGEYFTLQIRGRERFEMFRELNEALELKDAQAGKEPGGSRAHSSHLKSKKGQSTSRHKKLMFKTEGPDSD
Chain of Cytochrome P450 2C19 (P33261 whole entry): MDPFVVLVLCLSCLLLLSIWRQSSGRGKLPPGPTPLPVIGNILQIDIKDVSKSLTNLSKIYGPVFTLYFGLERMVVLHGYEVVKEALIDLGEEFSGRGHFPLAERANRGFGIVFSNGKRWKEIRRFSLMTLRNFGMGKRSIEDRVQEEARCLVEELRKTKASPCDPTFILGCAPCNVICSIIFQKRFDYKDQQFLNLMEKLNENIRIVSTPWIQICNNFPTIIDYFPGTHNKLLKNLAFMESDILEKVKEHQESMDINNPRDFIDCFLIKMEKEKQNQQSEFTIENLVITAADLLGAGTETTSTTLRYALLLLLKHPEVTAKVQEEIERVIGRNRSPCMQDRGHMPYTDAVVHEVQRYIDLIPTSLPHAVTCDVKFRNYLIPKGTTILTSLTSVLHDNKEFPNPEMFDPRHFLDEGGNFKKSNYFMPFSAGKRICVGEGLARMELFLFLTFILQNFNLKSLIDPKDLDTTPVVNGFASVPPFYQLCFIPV
Chain of UDP-glucuronosyltransferase 1A1 (P22309 whole entry): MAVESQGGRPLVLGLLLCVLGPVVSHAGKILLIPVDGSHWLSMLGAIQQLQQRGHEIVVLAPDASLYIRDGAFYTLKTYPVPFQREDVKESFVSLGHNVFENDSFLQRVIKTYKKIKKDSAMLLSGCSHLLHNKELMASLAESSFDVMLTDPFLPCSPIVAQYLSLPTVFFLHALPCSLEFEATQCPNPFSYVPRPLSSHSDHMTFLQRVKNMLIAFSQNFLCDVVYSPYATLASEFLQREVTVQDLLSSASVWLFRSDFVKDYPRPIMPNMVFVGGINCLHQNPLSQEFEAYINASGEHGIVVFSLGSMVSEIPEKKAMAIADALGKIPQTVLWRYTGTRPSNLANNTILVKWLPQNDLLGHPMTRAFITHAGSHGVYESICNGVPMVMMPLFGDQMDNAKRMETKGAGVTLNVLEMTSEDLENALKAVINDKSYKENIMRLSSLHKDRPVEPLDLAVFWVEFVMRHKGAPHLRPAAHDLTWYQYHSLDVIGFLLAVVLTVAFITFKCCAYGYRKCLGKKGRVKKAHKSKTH

Cl.O=C1c2ccccc2C(=O)c2c1cccc2-c1cnn(C2CCNCC2)c1
fold change (FC) [1]: 0.04 | fold change (FC) [2]: 0.26 | IC50 (Cytochrome P450 1A2): 16.3 µM | IC50 (Cytochrome P450 2C19): 42.4 µM | IC50 [3]: > 50 µM | IC50 [4]: > 50 µM | IC50 (Vero): 36.4 µM | IC50 (NIH3T3): 39.6 µM | IC50 (CHO-K1): 36 µM | OD (Mast cell): 0.2 | Activity [5]: Dose-dependent effect | Activity (HCT-116 [6]): Active | Activity (RKO [7]): Active | Activity (HCT-116 [8]): Active | inhibition (RKO [9]): Active | Activity (HCT-116 [10]): 49.4% | Activity (HCT-116 [11]): 21.2% | Activity (HCT-116 [12]): 4.1% | Activity (HCT-116 [13]): 29.1% | Activity (HCT-116 [14]): 32.5% | Activity (HCT-116 [15]): 37.1% | Activity (HCT-116 [16]): 78.2% | Activity (HCT-116 [17]): 12.7% | Activity (RKO [18]): 39.4% | Activity (RKO [19]): 9.59% | Activity (RKO [20]): 58.7% | Activity (RKO [21]): 6% | Activity (RKO [22]): 3.4% | Activity (RKO [23]): 2.7%
